Measured values: ChEMBL document CHEMBL1124412, “Long acting dihydropyridine calcium antagonists. 2. 2-[2-Aminoheterocycloethoxy]methyl derivatives” (J Med Chem, 1989)

How the values were obtained:
Rattus norvegicus = species on record: Rattus norvegicus; assay: Concentration required to inhibit calcium-induced constriction of potassium-depolarized rat aorta by 50%; assay type: functional
Cavia porcellus = species on record: Cavia porcellus; assay: In vitro assessment of negative inotropy in the isolated Langendorff perfused guinea pig heart; assay type: functional
Canis familiaris = assay: Percent decrease in coronary vascular resistance in dogs at 150 u/kg intravenous dose; assay type: functional, Canis lupus familiaris
How it was run: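 Anaesthetized beagle dogs were implanted with catheters for blood pressure, left ventricular pressure and intravenous dosing, and given 150 µg/kg i.v. Coronary blood flow was measured by hydrogen clearance with platinum electrodes in the coronary sinus and femoral artery, and cardiac output by thermodilution. Coronary vascular resistance was derived from these measurements, and the duration-of-action half-life was followed in hours.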

| Structure (SMILES) | IC50 (Rattus norvegicus) [nM] | pIC25 (Cavia porcellus) | Decrease in CVR (Canis familiaris) [%] |
| --- | --- | --- | --- |
| CCO/C(O)=C1\C(COCCNc2nccnc2Cl)=NC(C)=C(C(=O)OC)C1c1cccc(Cl)c1Cl (stereo unspecified) | 2.51 | 7.4 |  |
| CCO/C(O)=C1\C(COCCNC2=NC(=O)C(C)(C)N2)=NC(C)=C(C(=O)OC)C1c1cccc(Cl)c1Cl (stereo unspecified) | 20 | 6.2 |  |
| CCO/C(O)=C1\C(COCCNc2cc(NC)ncn2)=NC(C)=C(C(=O)OC)C1c1cccc(Cl)c1Cl (stereo unspecified) | 3.16 | 7.2 |  |
| CCO/C(O)=C1\C(COCCNc2ccnc(O)n2)=NC(C)=C(C(=O)OC)C1c1cccc(Cl)c1Cl (stereo unspecified) | 1.58 | 6.7 | 62 |
| CCO/C(O)=C1\C(COCCNc2cc(O)ncn2)=NC(C)=C(C(=O)OC)C1c1cccc(Cl)c1Cl (stereo unspecified) | 1.26 | 7.2 |  |
| CCO/C(O)=C1\C(COCCNc2nc(O)cs2)=NC(C)=C(C(=O)OC)C1c1cccc(Cl)c1Cl (stereo unspecified) | 20 | 6.1 |  |
| CCOC(=O)NC(=S)NCCOCC1=C(C(=O)OCC)C(c2cccc(Cl)c2Cl)/C(=C(\O)OC)C(C)=N1 (stereo unspecified) | 31.6 | 6.2 |  |
| CCO/C(O)=C1\C(COCCNc2nc(O)cc(-c3ccccc3)n2)=NC(C)=C(C(=O)OC)C1c1cccc(Cl)c1Cl (stereo unspecified) | 7.94 | 6.9 |  |
| CCO/C(O)=C1\C(COCCNc2nccnc2NC)=NC(C)=C(C(=O)OC)C1c1cccc(Cl)c1Cl (stereo unspecified) | 5.01 | 7 |  |
| CCO/C(O)=C1\C(COCCNc2cc(Cl)ncn2)=NC(C)=C(C(=O)OC)C1c1cccc(Cl)c1Cl (stereo unspecified) | 12.6 | 7.7 |  |
| CCO/C(O)=C1\C(COCC/N=C(/N)S)=NC(C)=C(C(=O)OC)C1c1cccc(Cl)c1Cl (stereo unspecified) | 1 | 7.2 |  |
| CCO/C(O)=C1\C(COCCNc2n[s+]([O-])nc2N)=NC(C)=C(C(=O)OC)C1c1cccc(Cl)c1Cl (stereo unspecified) | 15.8 | 7 |  |
| CCO/C(O)=C1\C(COCCNc2n[s+]([O-])nc2OC)=NC(C)=C(C(=O)OC)C1c1cccc(Cl)c1Cl (stereo unspecified) | 10 | 7.1 |  |
| COC(=O)C1=C(C)NC(C)=C(C(=O)OC)C1c1ccccc1[N+](=O)[O-] [NIFEDIPINE] |  | 7.5 | 77 |

Further lines, with some results ahead:

| IC50 (Rattus norvegicus) [nM] | Structure (SMILES) | pIC25 (Cavia porcellus) | Decrease in CVR (Canis familiaris) [%] |
| --- | --- | --- | --- |
| 20 | CCO/C(O)=C1\C(COCCNc2n[nH]c(N)n2)=NC(C)=C(C(=O)OC)C1c1ccccc1Cl (stereo unspecified) | 6.2 |  |
| 100 | CCO/C(O)=C1\C(C)=NC(COCCNc2n[nH]c(N)n2)=C(C(=O)OC)C1c1cccc(Cl)c1Cl (stereo unspecified) | 5.5 |  |
| 2.51 | CCO/C(O)=C1\C(COCCNc2nccc(O)n2)=NC(C)=C(C(=O)OC)C1c1cccc(Cl)c1Cl (stereo unspecified) | 6.7 | 70 |
| 6.31 | CCO/C(O)=C1\C(COCCNc2n[nH]c(N)n2)=NC(C)=C(C(=O)OC)C1c1cccc(Cl)c1Cl (stereo unspecified) | 6.3 | 70 |
| 3.98 | CCO/C(O)=C1\C(COCCNc2nc(N)n(C)n2)=NC(C)=C(C(=O)OC)C1c1cccc(Cl)c1Cl (stereo unspecified) | 6.8 |  |
| 3.16 | CCO/C(O)=C1\C(COCCNc2noc(N)n2)=NC(C)=C(C(=O)OC)C1c1cccc(Cl)c1Cl (stereo unspecified) | 7.3 | 76 |
| 126 | CCO/C(O)=C1\C(COCCNc2n[nH]c(N)n2)=NC(C)=C(C(=O)OC)C1c1cccc(Cl)c1 (stereo unspecified) |  |  |
| 3.98 | CCO/C(O)=C1\C(COCCNc2n[nH]c(N)n2)=NC(C)=C(C(=O)OC)C1c1cccc(C(F)(F)F)c1Cl (stereo unspecified) | 6.3 |  |
| 10 | CCO/C(O)=C1\C(COCCNc2n[nH]c(O)n2)=NC(C)=C(C(=O)OC)C1c1cccc(Cl)c1Cl (stereo unspecified) | 6.4 |  |
| 316 | CCO/C(O)=C1\C(COCCNc2n[nH]c(N)n2)=NC(C)=C(C(=O)OC)C1c1cccnc1Cl (stereo unspecified) | 6 |  |
